From PubChem
Most compounds without a hit are left out; they make up all but 5.7% or so of the library.
Beta apoptosis: blocks beta cell apoptosis | protection from apoptosis, % (test concentration not listed) | actives 0.8% (n = 300,000) | INS-1E cytokine-induced death, ATP luminescence, 48 h; percent of positive-control rescue, neutral wells zero;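 active means Every replicate reaches about 75%, or at least half do and their mean reaches it too, limit read from the data; inconclusive means At least half of replicates reach the limit but their mean does not; inactive means Under half of replicates reach the limit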;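 further: 0% = cytokine-treated negative control wells and 100% = positive control rescue; higher means more ATP so stronger rescue from cytokine killing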
T cruzi repl: T. cruzi replication inhibition | T. cruzi beta-gal in NIH3T3, luminescence, 90 h | inhibition, % (test concentration not listed) | actives 1.4% (n = 300,000);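 active means mean inhibition across valid replicates above about 55%, limit read from the data; inconclusive means mean below that limit but half or more replicates reach it; inactive means mean below it, under half of replicates reach it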;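 further: signal also drops with host cell toxicity which is not excluded here; 0% = plate median of DMSO wells and 100% = zero luminescence signal; higher percent means less beta-gal luminescence so fewer parasites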
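assay system = mouse NIH/3T3 fibroblasts infected with β-gal-expressing T. cruzi Tulahuen C4 | input = 5,000 NIH/3T3 host cells per well | buffer or medium = DMEM plus 2% FBS | timing = 3 h host attachment, then at least 90 h co-culture | measured by = GalScreen luminescence, 60 min | evaluation = luminescence reflecting intracellular parasite burden, expressed as percent inhibition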
Calb FLC: C. albicans growth modulation with fluconazole. C. albicans CaCi-2 (fluconazole-resistant clinical isolate) + fluconazole, Alamar Blue growth, 48 h. growth inhibition, % (test concentration not listed). actives 0.57% (n = 300,000);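 active means growth inhibition above about 58% in most replicates, limit read from the data, passing the limit was not always enough; inconclusive means exactly half the replicates above a set limit; inactive means most replicates below a set limit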;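 further: all wells also contain fluconazole at 8 µg/ml as a sub-toxic cotreatment; 0% = median of DMSO wells and 100% = median of geldanamycin control wells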
SKKanGAS inh: inhibitors of SKKanGAS S. pyogenes growth in kanamycin (SK-promoter or general growth effect). BacTiter-Glo, 6 h. actives 1.3% (n = 300,000). inhibition, % at 7.5 µM. AID 1662;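 active means mean replicate score, as percent of positive control median, at least 50; inconclusive means mean below 50 but one replicate at or above 50; inactive means mean and every replicate below 50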;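 further: strain carries kanamycin resistance gene driven by streptokinase promoter and grows in 40 µg/ml kanamycin; loss of luminescence reflects streptokinase promoter inhibition or plain growth inhibition; 0% = median of DMSO wells and 100% = positive control at its reference dose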
CSC inhib: cancer stem cell inhibition; cancer stem cell-like cells viability, luminescence; inhibition, % at 7.5 µM; actives 1.1% (n = 300,000); AID 2717; in the data active means inhibition above about 75%; inconclusive means no clear call, values can overlap the other calls; tested in HMLE shEcad cells
Mdm2 MdmX PPI: inhibitors of human Mdm2/MdmX interaction. O15151+Q00987. SaOS-2 split-luciferase Mdm2/MdmX complementation, luminescence. inhibition, % at 8 µM. actives 3% (n = 330,000). AID 485346;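 active means inhibition of at least 50% at 8 µM in the primary screen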
Starred values were filed as active, the others as inactive; ? = inconclusive; nt = not tested or not shown.

SMILES	Beta apoptosis	T cruzi repl	Calb FLC	SKKanGAS inh	CSC inhib	Mdm2 MdmX PPI
CCOc1cccc(C(=O)Nc2ccc(NC(=O)c3cc4ccccc4o3)c(OC)c2)c1	7	-7	1	-3	20	-7
CCCCc1nc(N2CCN(C(=O)c3ccco3)CC2)c(C#N)c2c1CCCC2	18	38	4	97*	119*	37
Cc1ccccc1-c1noc(-c2ccc(O)cc2)n1	25	-18	-25	12	96*	-132
CCc1ccc(C(=O)NNc2ccc(F)cc2F)cc1	4	7	93*	-8	30	15
COc1ccc(NC(=O)N2CCc3ccccc3C2)c(OC)c1	-4	-1	-1	10	-3	-35
Cc1ccc(S(=O)(=O)NCCNC(=O)c2ccc(C)nc2)cc1	2	10	9	4	nt	-9
Cc1ccc(-c2c[n+](CC(=O)N3c4ccccc4Sc4ccccc43)c3n2CCC3)cc1	nt	42	109*	6	-6	20
COc1cccc(-c2cc3nc(-c4ccccc4)cc(N4CCC5(CC4)OCCO5)n3n2)c1	6	55*	11	22	13	26
O=C(Oc1ccc(Cl)c2cccnc12)c1cccc([N+](=O)[O-])c1	2	-3	85*	27	108*	-1
Cc1ccc(C(=O)NNc2cc(N3CCCC3)nc(N3CCCC3)n2)cc1	9	81*	-20	17	7	-2
Cc1ccc(NC(=O)CN(C)S(=O)(=O)c2cnc[nH]2)c(C)c1	4	-5	34	-1	3	24
CCN(c1ccccc1)S(=O)(=O)c1ccc(C(=O)Nc2nnc(-c3ccco3)o2)cc1	1	14	?	63*	87*	42
O=[N+]([O-])c1ccc(CP(=O)(c2ccccc2)c2ccccc2)cc1	22	-9	4	3	81*	-4
CCOC(=O)C1CCCN(S(=O)(=O)c2ccc3c(c2)N(C)C(=O)CC(=O)N3C)C1 (configuration not stated)	-3	-13	5	4	2	8
O=C(Cn1ncc(Cl)c(Cl)c1=O)N1CCOCC1	-29	28	-5	-2	71	25
COc1ccc(-c2nc(CS(=O)(=O)CC(=O)NCCCN3CCOCC3)c(C)o2)cc1	0	-8	-10	-1	-7	5
CCOC(=O)c1c(-c2ccccc2)csc1NC(=O)c1cc(-c2ccccc2OC)on1	5	16	-20	-6	3	-2
CCOc1ccc2nc(NC(=O)C3CCCN(S(=O)(=O)c4cccc5nonc45)C3)sc2c1 (configuration not stated)	10	57*	4	?	0	22
COCCCN1C(=O)c2ccc(C(=O)N3CCN(c4ccccc4OC)CC3)cc2C1=O	-2	-13	-1	-6	12	-4
Fc1cccc2sc(Nc3nc4cc5c(cc4s3)OCCO5)nc12	3	11	-4	42	47	-32
Cc1cccc(-c2nc(Nc3ccc(N4CCOCC4)cc3)c3ccccc3n2)c1	3	56*	5	12	67	43
CN(C1CCCCC1)S(=O)(=O)c1ccc(SCC(=O)C(C)(C)C)nc1	0	nt	nt	nt	51	14
Cc1ccc(Cc2cnc(NC(=O)c3cccs3)s2)cc1	5	-9	8	78*	-23	-203
Cc1onc(-c2c(Cl)cccc2Cl)c1C(=O)N1C(C)CCCC1C (configuration not stated)	0	1	4	-7	12	23
CN1CCN(c2ccc(S(=O)(=O)N3CCCCC3)cc2[N+](=O)[O-])CC1	-3	68*	-2	-1	12	16
SMILES	Beta apoptosis	T cruzi repl	Calb FLC	SKKanGAS inh	CSC inhib	Mdm2 MdmX PPI
O=C(Cc1ccccc1)Nn1c(O)c(/C=C2\C=Nc3ccccc32)sc1=S	-4	-6	-3	50*	35	nt
CCc1ccc(OCC(=O)NC(NC(=S)Nc2ccccc2C)C(Cl)(Cl)Cl)cc1 (configuration not stated)	8	55*	4	18	-11	1
Cc1ccc(/C=C/c2ccc(=O)n(Cc3ccc(F)cc3)n2)cc1	-3	-5	0	-5	-1	31
CCCC1=NN2C(=N)/C(=C\c3cc(C)n(-c4cc(C)cc(C)c4)c3C)C(=O)N=C2S1	-1	18	12	72*	-3	21
Oc1ccccc1/C=N/NC(=S)NC1CC2C=CC1C2 (configuration not stated)	nt	-27	-1	92*	54	14
c1ccc(-c2ccc3c(c2)c2c4n3CCN=C4CCC2)cc1	3	-2	99*	-2	nt	32
C=CCNC(=S)N/N=C/c1ccc(C)cc1C	6	-16	-6	-8	1	-15
O=C(Nc1cc(S(=O)(=O)Nc2ccc(Cl)cc2)ccc1O)c1ccc(S(=O)(=O)N2CCCCCC2)cc1	-12	4	15	13	18	13
Cc1ccc2nc(Nc3nc(-c4ccccc4)cc(=O)[nH]3)nc(C)c2c1	-1	32	3	95*	-6	35
COCCCNCCCOc1ccc(C(C)(C)c2ccccc2)cc1	-3	58*	1	-19	nt	34
COc1ccc(OC)c(NC(=O)CSc2nnc(-c3cccnc3)s2)c1	99*	5	-1	-10	-21	19
CC(C)NC(=O)/C(C#N)=C/c1ccc(N(C)C)o1	-1	-2	4	13	-13	15
S=c1[nH]c(-c2ccccc2)cn1/N=C/c1cccc2ccccc12	6	15	-4	57*	59	34
O=C(NCCCn1ccnc1)c1cn(-c2ccccc2)nc1-c1ccccc1	1	1	10	-4	2	9
COc1ccc(C)cc1NC(=O)C1CCCN(S(=O)(=O)c2ccc3c(c2)CCCN3C(C)=O)C1 (configuration not stated)	4	1	-36	-1	-6	26
Cc1ccc(CSc2nnc(-c3ccc(NS(=O)(=O)c4ccccc4)cc3)o2)cc1	3	3	20	14	49	11
COc1cc(NC(=O)c2cccs2)ccc1NC(=O)Cc1ccccc1	1	-11	3	19	-5	18
O=C(O)c1ccc(CSc2nc3ccccc3c(=O)n2-c2ccccc2)cc1	2	1	-2	6	3	-14
NS(=O)(=O)c1ccc(N2N=C(c3ccccc3)CC2c2ccc(F)cc2)cc1 (configuration not stated)	7	38	28	64*	10	18
CCC(C)NCCOCCOc1ccc(Br)cc1 (configuration not stated)	nt	66*	-3	4	-9	-4
COC(=O)/C(=C\c1ccc([N+](=O)[O-])o1)NC(=O)c1ccccc1	-10	49	102*	3	-12	18
O=C(O)c1cccc(NS(=O)(=O)c2ccc(C3CCCCC3)cc2)c1	-3	-7	-3	9	-18	-11
CCC1(C)Cc2c(sc3nc(SC)[nH]c(=S)c23)CO1 (configuration not stated)	nt	-7	18	85*	nt	6
